Several values for one entry are separate records, joined by “and”; a condition that tells them apart may be missing. Identical values can stand only once.
Test system: Fibroblast
Experiment: Multiplex assay against human fibroblast
Type: toxicity, cell-based
Conditions: 1 µM, compound concentration 1 uM
In short: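 Cells were classed with CellPathfinder machine-learning gating, first as Hoechst high-intensity objects or normal cells, then (normal cells) as healthy, pyknosed or fragmented nuclei, and finally (pyknosed cells) as mitotic or apoptotic. Staining of live cells at seeding used Hoechst33342, BioTracker Green Microtubule Cytoskeleton Dye, MitoTracker Red and Annexin V Alexa Fluor 680, with imaging on a CQ1 microscope at 37°C and 5% CO2 after compound addition. Tubulin, mitochondrial-mass and membrane-permeability phenotypes are per cents of healthy-nucleus cells.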

For `C[C@]1(O)C[C@@H](c2nc(-c3ccc4ccc(-c5ccccc5)nc4c3)c3c(N)nccn32)C1` [LINSITINIB], the “Population Apoptotic (%)” value (12 h, replicate 1) was 56% and 93%, the “Population Fragmented Nuclei (%)” value (12 h, replicate 1) was 43% and 32% and the “Population Healthy Nuclei (%)” value (12 h, replicate 1) was 44% and 50%. The “Population Hoechst High Intensity Objects (%)” value (12 h, replicate 1) was 18% and 12%, the “Population Membrane Permeable-Phenotype (%)” value (12 h, replicate 1) was 13% and 8% and the “Population Mitochondria Different-Phenotype (%)” value (12 h, replicate 1) was 1%. The “Population Normal (%)” value (12 h, replicate 1) was 81% and 87%, the “Population Pyknosed Nuclei (%)” value (12 h, replicate 1) was 11% and 17% and the “Total Cell Count” value (12 h, replicate 1) was 345 and 206. For the same compound, the “Population Apoptotic (%)” value (12 h, replicate 2) was 40% and 66%, the “Population Fragmented Nuclei (%)” value (12 h, replicate 2) was 56% and 76% and the “Population Healthy Nuclei (%)” value (12 h, replicate 2) was 31% and 18%. The “Population Hoechst High Intensity Objects (%)” value (12 h, replicate 2) was 45% and 43%, the “Population Membrane Permeable-Phenotype (%)” value (12 h, replicate 2) was 0% and 9% and the “Population Mitotic Cells (%)” value (12 h, replicate 2) was 60% and 33%. The “Population Normal (%)” value (12 h, replicate 2) was 54% and 56%, the “Population Pyknosed Nuclei (%)” value (12 h, replicate 2) was 12% and 5% and the “Total Cell Count” value (12 h, replicate 2) was 75 and 105. For the same compound, the “Population Apoptotic (%)” value (24 h, replicate 1) was 52% and 80%, the “Population Fragmented Nuclei (%)” value (24 h, replicate 1) was 47% and 33% and the “Population Healthy Nuclei (%)” value (24 h, replicate 1) was 44% and 51%. The “Population Hoechst High Intensity Objects (%)” value (24 h, replicate 1) was 22% and 12%, the “Population Membrane Permeable-Phenotype (%)” value (24 h, replicate 1) was 9% and the “Population Mitochondria Different-Phenotype (%)” value (24 h, replicate 1) was 2% and 4%. The “Population Mitotic Cells (%)” value (24 h, replicate 1) was 47% and 20%, the “Population Normal (%)” value (24 h, replicate 1) was 77% and 87% and the “Population Pyknosed Nuclei (%)” value (24 h, replicate 1) was 8% and 14%. For the same compound, the “Total Cell Count” value (24 h, replicate 1) was 364 and 202, the “Population Apoptotic (%)” value (24 h, replicate 2) was 50% and the “Population Fragmented Nuclei (%)” value (24 h, replicate 2) was 58% and 75%. For the same compound, the “Population Healthy Nuclei (%)” value (24 h, replicate 2) was 37% and 21%, the “Population Hoechst High Intensity Objects (%)” value (24 h, replicate 2) was 33% and 52% and the “Population Membrane Permeable-Phenotype (%)” value (24 h, replicate 2) was 21% and 18%. The “Population Mitotic Cells (%)” value (24 h, replicate 2) was 50%, the “Population Normal (%)” value (24 h, replicate 2) was 66% and 47% and the “Population Pyknosed Nuclei (%)” value (24 h, replicate 2) was 3%. The “Total Cell Count” value (24 h, replicate 2) was 77 and 109.

Reference: ChEMBL document CHEMBL4689842, “EUbOPEN Chemogenomics Library wave 1” (2021)
